According to ChEMBL document CHEMBL1132135, “Potent, orally absorbed glucagon receptor antagonists” (Bioorg Med Chem Lett, 1999):

What was measured:
[1] = Concentration in plasma (portal) following oral dose in rats at 0.25 hr; type: ADME, organism-based; settings: rat
In short: (§1)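 Fasted male Sprague-Dawley rats (300-400 g) were gavaged at 3.0 mg/kg, using a 0.3 mg/mL solution in 5% PEG-400/5% Tween-80/90% water at 10 mL/kg. At each time point animals were CO2-anesthetized. Portal vein blood was drawn first, then cardiac puncture at sacrifice. Samples were heparinized, held at 0 °C for up to 2 h, then centrifuged. Plasma proteins were precipitated with acetonitrile and analyzed by LC/MS/MS.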

[2] = Concentration in plasma (portal) following oral dose in rats at 1 hr; type: ADME, organism-based; settings: rat; in short: as §1
[3] = Concentration in plasma (portal) following oral dose in rats at 2 hr; type: ADME, organism-based; settings: rat; in short: as §1
[4] = Concentration in plasma (systemic) following oral dose in rats at 0.25 hr; type: ADME, organism-based; settings: rat; in short: as §1
[5] = Concentration in plasma (systemic) following oral dose in rats at 1 hr; type: ADME, organism-based; settings: rat; in short: as §1
[6] = Concentration in plasma (systemic) following oral dose in rats at 2 hr; type: ADME, organism-based; settings: rat; in short: as §1
[7] = Concentration in plasma (systemic) following oral dose in mouse at 0.25 hr; type: ADME, organism-based
In short: (§2)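 Oral gavage in CD1 mice at 50 mg/kg, vehicle 5% PEG-400/5% Tween-80/90% water, 10 mL/kg. At each time point mice were CO2-anesthetized and bled by cardiac puncture at sacrifice. Samples were heparinized, kept at 0 °C for up to 2 h, then centrifuged to plasma. Plasma proteins were precipitated with acetonitrile and analyzed by HPLC.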

[8] = Concentration in plasma (systemic) following oral dose in mouse at 1 hr; type: ADME, organism-based; in short: as §2
[9] = Concentration in plasma (systemic) following oral dose in mouse at 24 hr; type: ADME, organism-based; in short: as §2
[10] = Concentration in plasma (systemic) following oral dose in mouse at 2 hr; type: ADME, organism-based; in short: as §2
[11] = Concentration in plasma (systemic) following oral dose in mouse at 4 hr; type: ADME, organism-based; in short: as §2
[12] = Concentration in plasma (systemic) following oral dose in mouse at 6 hr; type: ADME, organism-based; in short: as §2
[13] = biological target: T1, Glucagon receptor (Mus musculus, UniProt Q61606); assay: Binding affinity towards glucagon receptor determined by reduction in binding of 125 I-glucagon to the murine glucagon receptor (mGLUR) expressed on CHO cells in presence of Mg+2; type: cell-based
T1 sequence (Q61606 whole entry): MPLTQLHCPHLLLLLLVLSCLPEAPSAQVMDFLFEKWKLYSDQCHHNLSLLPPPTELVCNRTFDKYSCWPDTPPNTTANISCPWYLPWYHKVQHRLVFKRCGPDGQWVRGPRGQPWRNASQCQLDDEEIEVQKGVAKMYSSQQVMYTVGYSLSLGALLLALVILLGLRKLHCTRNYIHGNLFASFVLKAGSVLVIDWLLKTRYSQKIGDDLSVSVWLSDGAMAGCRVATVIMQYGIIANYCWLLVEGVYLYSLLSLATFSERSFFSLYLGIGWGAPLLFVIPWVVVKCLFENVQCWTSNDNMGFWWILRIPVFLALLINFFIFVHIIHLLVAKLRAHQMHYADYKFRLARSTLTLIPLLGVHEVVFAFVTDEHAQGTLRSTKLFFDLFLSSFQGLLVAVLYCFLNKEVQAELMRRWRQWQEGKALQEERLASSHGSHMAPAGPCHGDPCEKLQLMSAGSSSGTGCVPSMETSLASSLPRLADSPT
In short: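 Mg2+ added at 5 mM, a physiological level, to the binding medium. IC50 reported in µM, with the number of determinations noted; where no IC50 was reached, percent inhibition is given at a single tested concentration.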

[14] = biological target: T1, Glucagon receptor; assay: Binding affinity towards glucagon receptor determined by reduction in binding of [125I]glucagon to the murine glucagon receptor (GGR) expressed on CHO cells in absence of Mg+2; type: cell-based
[15] = biological target: T2, Glucagon receptor (Homo sapiens, UniProt P47871); assay: biochemical; type: cell-based, CHO
T2 sequence (P47871 whole entry): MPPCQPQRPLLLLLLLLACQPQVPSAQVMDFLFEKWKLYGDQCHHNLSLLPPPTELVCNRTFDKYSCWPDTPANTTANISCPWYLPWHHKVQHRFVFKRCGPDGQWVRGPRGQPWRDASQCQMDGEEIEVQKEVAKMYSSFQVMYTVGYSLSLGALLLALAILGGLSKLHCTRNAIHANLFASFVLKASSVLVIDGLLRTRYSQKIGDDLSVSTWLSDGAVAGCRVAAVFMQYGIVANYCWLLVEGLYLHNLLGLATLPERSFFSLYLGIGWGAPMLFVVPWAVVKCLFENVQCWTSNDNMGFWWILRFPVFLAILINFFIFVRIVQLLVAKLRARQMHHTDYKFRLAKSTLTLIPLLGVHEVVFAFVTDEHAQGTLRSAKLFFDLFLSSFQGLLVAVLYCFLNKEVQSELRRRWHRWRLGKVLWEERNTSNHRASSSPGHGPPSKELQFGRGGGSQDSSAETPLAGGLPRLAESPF

[16] = biological target: T2, Glucagon receptor; assay: Binding affinity towards glucagon receptor determined by reduction in binding of [125I]glucagon to the human glucagon receptor (GGR) expressed on CHO cells in presence of Mg+2; type: cell-based
In short: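 Radioligand binding to the glucagon receptor was run with 5 mM Mg2+ added, described as a physiological concentration.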

[17] = biological target: Mitogen-activated protein kinase 14 (Homo sapiens, UniProt Q16539); assay: Inhibitory activity against p38-alpha kinase
Sequence of Mitogen-activated protein kinase 14 (Q16539 whole entry): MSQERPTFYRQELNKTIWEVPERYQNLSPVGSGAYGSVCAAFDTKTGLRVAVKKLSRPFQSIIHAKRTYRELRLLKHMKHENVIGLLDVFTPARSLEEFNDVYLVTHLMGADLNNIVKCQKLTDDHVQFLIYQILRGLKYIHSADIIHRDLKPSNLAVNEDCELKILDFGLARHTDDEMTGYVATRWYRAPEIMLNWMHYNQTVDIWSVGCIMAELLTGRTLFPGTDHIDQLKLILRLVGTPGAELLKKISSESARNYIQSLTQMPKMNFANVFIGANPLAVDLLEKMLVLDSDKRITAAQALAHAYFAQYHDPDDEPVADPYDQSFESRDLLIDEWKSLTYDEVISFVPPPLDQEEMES

[18] = Selectivity ratio between the binding value of human glucagon receptor (GGR) with Mg+2 and the value of p38 kinase
[19] = biological target: T1, Glucagon receptor; assay: Binding affinity towards glucagon receptor determined by reduction in binding of 125 I-glucagon to the murine glucagon receptor (mGLUR) expressed on CHO cells in absence of Mg; type: cell-based
[20] = biological target: Glucagon receptor (Mus musculus) (UniProt Q61606); assay: Binding affinity towards glucagon receptor determined by reduction in binding of 125 I-glucagon to the murine glucagon receptor (mGLUR) expressed on CHO cells in presence of Mg+2 at 1 uM; type: cell-based
Sequence of Glucagon receptor (Mus musculus) (Q61606 whole entry): as the sequence (Q61606 whole entry) above

SMILES | concentration at 0.25 h [1] | concentration at 1 h [2] | concentration at 2 h [3] | concentration at 0.25 h [4] | concentration at 1 h [5] | concentration at 2 h [6] | concentration at 0.25 h [7] | concentration at 1 h [8] | concentration at 24 h [9] | concentration at 2 h [10] | concentration at 4 h [11] | concentration at 6 h [12] | IC50 [13] | IC50 [14] | IC50 [15] | IC50 [16] | IC50 [17] | Ratio [18] | IC50 [19] | inhibition [20]
CCCOc1ccc(Br)cc1-c1cc(-c2ccc(Cl)cc2)[nH]c1-c1ccncc1 | 25 nM | 1240 nM | 1400 nM | 9 nM | 590 nM | 840 nM | 1700 nM | 15200 nM | 700 nM | 11700 nM | 16500 nM | 13100 nM | 250 nM | 37 nM | 7 nM | 170 nM | 1440 nM | 0.12 |  | 
Clc1ccc(-c2cc(-c3cccc(Br)c3)c(-c3ccncc3)[nH]2)cc1 |  |  |  |  |  |  |  |  |  |  |  |  |  |  | 150 nM | 1700 nM | 80 nM | 21.2 | 230 nM | 48%
